CHO parental Ca: counter-screen: ATP calcium response change in parental CHO cells; inhibition, % at 5.6 µM; parental CHO-K1, ATP-induced calcium, Fluo-8 fluorescence; 330,000 compounds, 0.63% hits; AID 463079;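 active means inhibition above that plate's mean sample inhibition plus 3 SD, cut at about 26% in these data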;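 further: 0% = ATP-challenged DMSO wells and 100% = DMSO wells without ATP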
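Test system: untransfected parental CHO cell line. Compound: one dose, 5.6 µM nominal. Detection: intracellular calcium via Fluo-8 no-wash fluorescent dye. Measure: % inhibition. Benchmarks: ATP-challenged DMSO wells low, unchallenged DMSO wells high.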
OX1R antag-1: human HCRTR1 antagonism | O43613 | CHO/OX1R cells, Fluo-8 calcium fluorescence, orexin A | inhibition, % at 5 µM | 330,000 compounds, 0.43% hits | AID 434989;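 active means inhibition above its plate's threshold, mean inhibition of all tested compounds on the plate plus 3 SD, cut at about 37% in these data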;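 further: 0% = orexin A challenge wells and 100% = SB-334867-A antagonist wells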
OX1R antag-2: OX1R (human) antagonism | 330,000 compounds, 1.8% hits | O43613 | OX1R-expressing cells, FRET antagonist read-out | inhibition, % at 6.6 µM | AID 485270; in the data active means inhibition mostly above about 38%, no sharp cut-off; inactive means mostly below about 40%;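 further: 0% = agonist challenge alone and 100% = reference antagonist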
TAAR1 antagonist: antagonists of human TAAR1. CHO RD-HGA16 TAAR1, Fluo-8 calcium fluorescence, antagonist. 360,000 compounds, 1.5% hits. inhibition, % at 3 µM;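 active means inhibition above a per-plate cutoff, the mean inhibition of test compounds on that plate plus 3 SD, cut at about 49% in these data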;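 further: 0% = DMSO plus EC80 beta-PEA response and 100% = DMSO alone without agonist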
Target sequence (Q96RJ0 whole entry, looked up): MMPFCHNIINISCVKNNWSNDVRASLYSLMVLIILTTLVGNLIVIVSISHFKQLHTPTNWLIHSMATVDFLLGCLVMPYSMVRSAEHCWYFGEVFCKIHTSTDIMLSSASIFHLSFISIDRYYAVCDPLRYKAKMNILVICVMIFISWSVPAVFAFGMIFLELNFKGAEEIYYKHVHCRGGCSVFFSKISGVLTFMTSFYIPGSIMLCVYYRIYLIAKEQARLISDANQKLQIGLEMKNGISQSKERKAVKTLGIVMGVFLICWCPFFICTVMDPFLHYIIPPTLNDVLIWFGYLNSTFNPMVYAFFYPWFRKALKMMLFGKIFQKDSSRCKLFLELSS
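Test system – hTAAR1-expressing CHO RD-HGA16 cells, Gα16-coupled · Reagent – β-PEA at EC80 concentration, post-compound challenge · Compound dosing – 3 µM, single point · Timing – 140 s kinetic read after compound, 140 s after agonist · Detection – Fluo-8 intracellular calcium dye fluorescence, real-time kinetic reads · Control set – DMSO and EC80 PEA controls · Repeats – n of 1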
TAAR1 agonist: agonists of human TAAR1 | CHO RD-HGA16 TAAR1, Fluo-8 calcium fluorescence; vehicle wells 0%, saturating PEA agonist 100% | AID 624467 | Q96RJ0 | activation, % at 3 µM | 360,000 compounds, 0.99% hits;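 active means activation above the mean activation of all test compounds in the run plus 3 SD, cut at about 38% in these data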
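Test system: RD-HGA16 (CHO) cells co-expressing Gα16 and hTAAR1 | Doses: Single dose, 3 µM | Schedule: 17-24 h seeding, 75 min 37 °C dye, 30 min RT | Evaluation: % activation from peak over basal fluorescence ratio, DMSO-to-PEA scaled | Technique: Kinetic Fluo-8 calcium fluorescence | Benchmarks: Low control DMSO, high control PEA (EC100)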
GPR7 antag: human neuropeptides B/W receptor 1 antagonism; inhibition, % at 4.4 µM; 290,000 compounds, 1.1% hits; P48145; GPR7-expressing cells, fluorescence antagonist assay; in the data active means inhibition above about 16%, passing the limit was not always enough;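 further: cells stimulated with the agonist NPW; 0% = agonist with vehicle and 100% = vehicle without agonist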
Target sequence (P48145 whole entry, looked up): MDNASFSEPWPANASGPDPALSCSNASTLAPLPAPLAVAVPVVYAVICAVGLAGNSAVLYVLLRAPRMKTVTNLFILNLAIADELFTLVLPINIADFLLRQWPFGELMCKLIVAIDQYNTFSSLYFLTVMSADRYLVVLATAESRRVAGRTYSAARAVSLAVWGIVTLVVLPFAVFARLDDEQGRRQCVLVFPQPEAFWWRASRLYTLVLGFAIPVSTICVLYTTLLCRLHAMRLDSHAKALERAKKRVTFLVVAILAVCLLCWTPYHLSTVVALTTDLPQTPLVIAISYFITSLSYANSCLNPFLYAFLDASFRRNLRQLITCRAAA
GPR7 antag cf: human GPR7 antagonism, confirmation assay | AID 1952 | shares compounds with GPR7 antag | GPR7-expressing cells, calcium fluorescence antagonist mode | 2,400 compounds, 52% hits | inhibition, % at 4.4 µM; in the data active means inhibition above about 24%;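 further: stimulated with the GPR7 agonist NPW; 0% = agonist plus vehicle and 100% = vehicle alone without agonist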
MCHR1 antagonist: counter-screen for GPR7 antagonists: antagonists of human MCHR1 | shares compounds with GPR7 antag | inhibition, % at 4.4 µM | MCHR1-expressing cells, fluorescence antagonist assay | 2,400 compounds, 62% hits; in the data active means inhibition above about 22%;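 further: 0% = vehicle with agonist and 100% = vehicle without agonist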
Active calls of the source: *. A selection: hits, their analogues and other compounds. The true share with any hit is near 4.5%.

Nc1nc2c(ncn2[C@@H]2O[C@H](C(=O)N[C@H](Cc3ccccc3)C(=O)NCCCc3ccccc3)[C@@H](O)[C@H]2O)c(=O)[nH]1 was read as TAAR1 antagonist -31 and TAAR1 agonist 1.
CN1CCN(c2nc(-c3ccc(Cl)cc3)nc3ccccc23)CC1 was read as TAAR1 antagonist 4, TAAR1 agonist 9, GPR7 antag 53*, GPR7 antag cf 41* and MCHR1 antagonist 36*.
For CCO[C@H]1OC(C(=O)NCc2ccccc2)=C[C@@H](c2ccc3c(c2)OCO3)[C@@H]1CCCO the results were CHO parental Ca -11, OX1R antag-1 -9, OX1R antag-2 20, TAAR1 antagonist 17, TAAR1 agonist 50*, GPR7 antag 33*, GPR7 antag cf 18 and MCHR1 antagonist 16.
For O=C(COc1ccc(Cl)cc1)NCCNc1ccc([N+](=O)[O-])cc1 the results were CHO parental Ca -11, OX1R antag-1 -28, OX1R antag-2 10, TAAR1 antagonist 13, TAAR1 agonist 3, GPR7 antag 52*, GPR7 antag cf 49* and MCHR1 antagonist 51*.
Cc1nn(-c2ccccc2)c(Cl)c1CN(C(=O)CCl)c1ccc(Cl)cc1 was read as CHO parental Ca 32, OX1R antag-1 16, OX1R antag-2 1, TAAR1 antagonist 60*, TAAR1 agonist -2, GPR7 antag 95*, GPR7 antag cf 99* and MCHR1 antagonist 100*.
Screening Cc1ccc(C(Sc2ccccc2)C(Cn2cncn2)C(=O)c2ccccc2)cc1 (stereo unspecified) returned CHO parental Ca -34, OX1R antag-1 -28, OX1R antag-2 34, TAAR1 antagonist 7, TAAR1 agonist 16 and GPR7 antag -1.
Screening CCOC(=O)N1CCN(c2ccc(C(=O)c3cccc(F)c3)cc2)CC1 returned CHO parental Ca -11, OX1R antag-1 4, OX1R antag-2 17 and GPR7 antag 17.
Screening Cc1ccc(C(=O)NCc2ccc3c(c2)OCO3)o1 returned CHO parental Ca -18, OX1R antag-1 -15, OX1R antag-2 2, TAAR1 antagonist -13, TAAR1 agonist 0, GPR7 antag 28*, GPR7 antag cf 0 and MCHR1 antagonist 5.
CCCCc1ccc(-c2ccc(Br)cc2)nc1 was read as CHO parental Ca -3, OX1R antag-1 5, OX1R antag-2 4, TAAR1 antagonist -11, TAAR1 agonist -1, GPR7 antag 30*, GPR7 antag cf -17 and MCHR1 antagonist 0.
CCc1ccc(Nc2n[n+](-c3ccccc3)c(-c3ccc(OCc4ccccc4)cc3)s2)cc1 was read as CHO parental Ca 3, OX1R antag-1 -8, OX1R antag-2 14, TAAR1 antagonist 2, TAAR1 agonist 1, GPR7 antag 68*, GPR7 antag cf 53* and MCHR1 antagonist 59*.
Screening CCOC(=O)C1CCN(S(=O)(=O)c2ccc(CC)cc2)CC1 returned CHO parental Ca -8, OX1R antag-1 -8, OX1R antag-2 9, TAAR1 antagonist -18, TAAR1 agonist -1, GPR7 antag 21*, GPR7 antag cf 16 and MCHR1 antagonist 25*.
`O=C(CSc1ccc(Cl)cc1)Nc1cccc(-c2nnc(-c3ccco3)o2)c1` gave CHO parental Ca -27, OX1R antag-1 -37, OX1R antag-2 10, TAAR1 antagonist 13, TAAR1 agonist 6 and GPR7 antag -14.
CCCCN(CC)CCNC(=O)C1CCCN(S(=O)(=O)c2cccc3nsnc23)C1 (stereo unspecified) was read as CHO parental Ca -19, OX1R antag-1 -22, OX1R antag-2 37, TAAR1 antagonist -3, TAAR1 agonist -1 and GPR7 antag -10.
COC(=O)C1=C(C)N(Cc2ccccc2)C(=NCC(C)C)N[C@H]1c1ccccc1 was read as CHO parental Ca -3, OX1R antag-1 -6, OX1R antag-2 21, GPR7 antag 47*, GPR7 antag cf 50* and MCHR1 antagonist 40*.
C=CCO[C@H]1CN(C(=O)OC)[C@@H]2C[C@H]1Oc1ccccc12 was read as TAAR1 antagonist -4 and TAAR1 agonist 2.
Screening Cc1c(C(=O)N2CCCCC2C)sc2ncnc(N3CCc4ccccc4C3)c12 (stereo unspecified) returned CHO parental Ca -31, OX1R antag-1 -52, OX1R antag-2 25, TAAR1 antagonist 28, TAAR1 agonist 6, GPR7 antag 27*, GPR7 antag cf 20 and MCHR1 antagonist 35*.
For CC(=O)c1ccc(NC(=O)c2ccccc2-c2ccccc2C(=O)O)cc1 the results were CHO parental Ca -4, OX1R antag-1 -13, OX1R antag-2 21, TAAR1 antagonist -2, TAAR1 agonist -1, GPR7 antag 27*, GPR7 antag cf 1 and MCHR1 antagonist -2.
`Cc1noc(C)c1S(=O)(=O)NC(=O)C1(C)CCN1C(=O)Cc1ccc(Cl)cc1Cl` (stereo unspecified) gave TAAR1 antagonist -26 and TAAR1 agonist 0.
Screening COc1ccc(Nc2ccc(Nc3ccc(OC)cc3)nn2)cc1 returned CHO parental Ca -11, OX1R antag-1 12, OX1R antag-2 15, TAAR1 antagonist 39, TAAR1 agonist 12, GPR7 antag 92*, GPR7 antag cf 85* and MCHR1 antagonist 89*.
COCCN=C1N[C@@H](c2cccc(C(F)(F)F)c2)C(C(=O)OC)=C(C)N1Cc1ccccc1 was read as CHO parental Ca -17, OX1R antag-1 -28, OX1R antag-2 26, TAAR1 antagonist 12, TAAR1 agonist 8 and MCHR1 antagonist 17.
`CC(=O)Nc1ccc2c(c1)C(=O)c1cccc(C(=O)O)c1-2` gave TAAR1 antagonist -5 and TAAR1 agonist 3.
Screening Cc1ccc(C(=O)C[n+]2cc(-c3ccc(C)cc3)n3c2CCCCC3)cc1 returned CHO parental Ca 1, OX1R antag-1 17, OX1R antag-2 -1, TAAR1 antagonist 3, TAAR1 agonist 14, GPR7 antag 60*, GPR7 antag cf 32* and MCHR1 antagonist 50*.
Screening O=P(OC1CCCCC1)(OC1CCCCC1)C(Nc1ccccc1)c1cccnc1 (stereo unspecified) returned CHO parental Ca -19, OX1R antag-1 -12, OX1R antag-2 19, TAAR1 antagonist 48, TAAR1 agonist 9, GPR7 antag 32*, GPR7 antag cf 31* and MCHR1 antagonist 39*.

Compound activity as filed in PubChem.
